# 697 NFkB inh = inhibitors of PMA/ionomycin-induced NF-kB reporter, 697 cells, primary screen, B-cell NF-kB inhibitor project, cell-based, luminescence, uHTS. AID 435022, 2010. hit rate 0.33% among 330,000. inhibition, % at 4 µM. 697 B-cell NF-kB luciferase reporter, 16 h; in the data active = inhibition above about 35%
# NR2E3 ag-1 = NR2E3 agonists in two-hybrid cells, primary screen, cell-based, luminescence, CHO-S, Gal4-NCOR/VP16-NR2E3 | luciferase | AID 602229, 2012 | hit rate 0.35% among 360,000 | inhibition of corepressor binding, % at 3.98 µM | Photoreceptor-specific nuclear receptor (Homo sapiens), Q9Y5X4;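 active = inhibition above the mean of all tested compounds plus 3 SD, cut at about 70% in these data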;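 also: 0% = DMSO with NR2E3 transfected cells and 100% = cells lacking NR2E3 construct; higher means lower luciferase signal from less NR2E3 corepressor binding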
# GalR3 antagonist = GalR3 antagonists in HEK293 cells, primary screen, cell-based, fluorescence readout. Galanin receptor type 3 (Homo sapiens), O60755. HEK293 GalR3-CNG cAMP membrane potential fluorescence; galR3 body fused to GalR1 C-terminus. inhibition, % at 3 µM. hit rate 0.44% among 360,000. AID 651719, 2012;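 active = inhibition above the screen-wide average plus 3 SD, cut at about 13% in these data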;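 also: forskolin and galanin both at EC90 stimulate the cells; cAMP rise reported by CNG channel membrane potential dye signal; 0% = forskolin plus galanin with DMSO and 100% = forskolin alone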
# Target sequence (O60755 1-299 limits assumed): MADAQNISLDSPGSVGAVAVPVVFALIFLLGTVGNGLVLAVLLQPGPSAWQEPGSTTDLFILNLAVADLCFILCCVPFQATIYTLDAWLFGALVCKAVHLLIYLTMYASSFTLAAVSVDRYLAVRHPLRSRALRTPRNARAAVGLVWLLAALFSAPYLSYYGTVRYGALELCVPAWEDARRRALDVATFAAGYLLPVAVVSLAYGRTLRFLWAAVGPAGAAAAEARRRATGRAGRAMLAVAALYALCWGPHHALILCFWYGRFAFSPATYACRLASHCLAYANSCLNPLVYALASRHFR
# Gli-Sufu antag = Gli-Sufu pathway antagonists, primary screen, luciferase luminescence, Sufu-KO-LIGHT cells, uHTS; Sufu-KO-LIGHT fibroblasts, Gli luciferase reporter luminescence; inhibition, % at 5 µM; hit rate 0.74% among 340,000; AID 588413, 2011;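 active = inhibition above about 55%, limit read from the data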;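 also: 0% = DMSO-treated cells and 100% = wells with medium but no cells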
# Jurkat NFkB inh = inhibitors of induced NF-kB luciferase reporter, primary screen, TCR NF-kB activation inhibitor project, cell-based, luminescence, uHTS | Jurkat, PMA/ionomycin-induced NF-kB luciferase reporter | inhibition, % at 4 µM | hit rate 0.53% among 330,000; in the data active = inhibition above about 50%
# NR2E3 ag-2 = inhibitors of NR2E3-RetCOR corepressor binding, primary screen, NR2E3 agonist project, biochemical, TR-FRET, GST-NR2E3, biotin-RetCOR. 1536-well. Photoreceptor-specific nuclear receptor (Homo sapiens), Q9Y5X4. hit rate 0.12% among 320,000. inhibition of corepressor binding, % at 4.78 µM. AID 2300, 2010;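 active = percent inhibition above the cutoff of mean plus 3 SD of all tested compounds, set per screening campaign, cut at about 20% in these data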;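 also: 0% = DMSO wells and 100% = biotin wells as full block of FRET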
#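 Material: NR2E3–RetCOR corepressor complex / Amount: 1.35 nM GST-NR2E3 / Medium: Tris pH 7.5 / Compound: single nominal compound dose of 4.8 µM / Incubation: 5 h at 4 °C / Technique: TR-FRET, Eu(K)-anti-GST donor, streptavidin-D2 acceptor, ex 340, em 617/671 nm / Read-out basis: percent loss of FRET ratio relative to control wells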
# * = called active by the depositor; / = no result given. Most compounds without a hit are left out; they make up all but 1.8% or so of the library.
SMILES,697 NFkB inh,NR2E3 ag-1,GalR3 antagonist,Gli-Sufu antag,Jurkat NFkB inh,NR2E3 ag-2
O=C(Nc1nc(-c2ccccn2)cs1)c1ccc(Br)s1,-7,26,-5,82*,27,2
O=C(Nc1ccccc1Cl)c1ccc(-c2ccccn2)s1,4,-2,-6,-68,-116,4
COC(=O)c1cc2c(c3c4cc(OC)ccc4n(S(=O)(=O)c4ccc(OC)cc4)c13)C(=O)N(Cc1ccc(C(F)(F)F)cc1)C2,/,/,-2,/,/,/
Nc1nonc1-c1nc2ccccc2n1Cc1ccc(Cl)cc1,7,-12,-7,7,-1,2
CCC(=O)c1ccc(O)cc1,-8,23,-4,3,-1,3
O=C(c1cccc(Cl)c1)N1CCC(N2CCC(C(=O)N3CCOCC3)CC2)CC1,9,-33,4,-3,-4,4
O=Cc1ccc(/C=C2\c3ccccc3C(=O)N2c2ccccc2)o1,/,/,-3,/,/,/
O=C(NCc1ccc(F)cc1)c1cccc2c1C(=O)c1ccc(Cl)cc1S2(=O)=O,24,/,-4,/,3,/
CC(C)(C)c1ccc(/C=C(\c2nc3ccccc3[nH]2)S(=O)(=O)c2ccccc2)cc1,18,81*,/,-10,10,1
C[C@]12Cc3ccccc3C1CC1=N[C@@H](c3ccc(C(F)(F)F)cc3)O[C@@]13C[C@@H]2C(=O)N3Cc1ccncc1 (some centres not stated),/,/,-7,/,/,/
CSC1=Nc2ccccc2N=C(N2CCCC2)C1,/,/,-4,/,/,/
Cc1cccc(-n2ncc3c2CCCC3NC(=O)CN2CCOC2=O)c1C (configuration not stated),-1,-3,11,-11,4,-3
COc1ccc(-c2cc(C3CCN(c4ccc(C(C)=O)cc4[N+](=O)[O-])CC3)[nH]n2)cc1,-36,73*,-9,35,17,0
CC(=O)Nc1ccc(NC2=Nc3ccccc3N3C2=Nc2c(c(C)nn2-c2ccccc2)C3c2ccccc2)cc1 (configuration not stated),-2,-2,-1,60*,38,-1
COC(c1ccccc1)c1nnc(CCC(=O)NCCC(C)C)o1 (configuration not stated),7,-25,5,-4,-7,1
Cc1cc(Cl)n2c(nc3cc(F)c(F)cc32)c1C#N,/,-32,0,62*,/,/
CCc1c(-c2ccc(F)cc2F)ncn1CCc1ccccc1OC,/,/,-8,/,/,/
CN1CCN(c2ccc(-c3ccc4ccccc4n3)cc2)CC1,/,87*,-8,88*,/,/
N/C(=N\OC(=O)c1ccc(Cl)c(Cl)c1)c1cccnc1,-70,-21,-5,-33,-49,-1
CC1(C)CC[C@]2(C(=O)n3ccnc3)CC[C@]3(C)[C@H](C(=O)C=C4[C@@]5(C)C=C(C#N)C(=O)C(C)(C)[C@@H]5CC[C@]43C)[C@@H]2C1,/,27,-3,93*,/,/
Fc1ccc2cc(C3=CCCCC3)ncc2c1,/,/,-4,/,/,/
COc1ccc(-n2c(N)cc(=O)[nH]c2=O)cc1,9,/,/,2,-1,1
CC(C)C[C@@H]1NC(=O)[C@H](Cc2ccccc2)N(C)C(=O)[C@H](C)NC(=O)c2ccccc2NC(=O)[C@H](Cc2ccc(O)cc2)N(C)C1=O,21,15,1,11,41,-1
C(=N\Nc1nc2ccccc2[nH]1)/c1cccc2cccnc12,-88,-22,5,67*,-51,-2
CC(C)(C)c1cc(CCC(=O)NNC(=S)NC(=O)c2ccccc2)cc(C(C)(C)C)c1O,-28,5,/,59*,-1,-1
SMILES,697 NFkB inh,NR2E3 ag-1,GalR3 antagonist,Gli-Sufu antag,Jurkat NFkB inh,NR2E3 ag-2
CCCCC(=O)NC(c1ccccc1)c1ccc2cccnc2c1O (configuration not stated),-10,-17,-12,-26,42,2
Cc1[nH]c(=S)c(C#N)c(C)c1C(=O)Nc1ccccc1,-44,12,0,3,-19,8
CC1CCC(NC(=O)c2cc3c(s2)CCCC3)CC1 (configuration not stated),-87,-128,-6,-48,-83,0
CCC(C)(C)c1ccc(OCCCC[n+]2cccc(C)c2)c(C(C)(C)CC)c1,/,10,1,87*,/,/
Cc1nn(-c2ccccn2)c(C)c1Oc1ccccc1O,-2,-12,-4,4,10,1
COc1cccc2c1C(=O)c1c(O)c3c(c(O)c1C2=O)C[C@@](O)(C(=O)CO)C[C@@H]3OC1CC(N)C(O)C(C)O1 (some centres not stated),/,-65,-9,91*,/,/
C/C(=N\Nc1ncc(Cl)cc1Cl)c1ccccn1,/,-94,/,76*,/,/
Cc1ccc(-c2cc(N)n(Cc3ccc(Cl)cc3)n2)cc1,-38,-10,89*,-2,22,-2
CCCCC(=O)NC(c1cccc([N+](=O)[O-])c1)c1ccc2cccnc2c1O (configuration not stated),/,0,-12,62*,/,/
O=C(c1ccc(S(=O)(=O)Cc2ccccc2F)c([N+](=O)[O-])c1)N1CCCC1,34,-18,-2,10,15,2
N#Cc1c(-c2ccc(Cl)cc2)n(O)c2ccccc12,/,98*,/,7,/,/
CCOc1ccc(S(=O)(=O)Nc2cnc3ccccc3c2)cc1,-4,99*,-9,32,30,0
CCN1CSC(=S)N(Cc2ccccc2)C1,7,-2,-1,63*,-7,1
CNC(=O)C(=O)NCCN1CCN(S(=O)(=O)c2ccc3ccccc3c2)CC1,-20,-11,-4,-12,-15,/
Cc1ccc(O)c(-c2cc(-c3cccc(Br)c3)n[nH]2)c1,-10,-40,-5,-20,5,8
CC1(C)C(/C=C/C=C/C=C/C=C2\N(CCCCS(=O)(=O)O)c3ccc4ccccc4c3C2(C)C)=[N+](CCCCS(=O)(=O)[O-])c2ccc3ccccc3c21,16,-27,/,6,18,27*
COc1ccc(C2/C=C\CN(C(=O)Nc3ccccc3)CC(=O)N2Cc2ccc(F)cc2)cc1 (configuration not stated),13,8,-4,-17,2,-4
C=CCN1C(=O)c2n[nH]c(C(C)C)c2C1c1ccc2c(c1)OCO2 (configuration not stated),/,/,-6,/,/,/
CNc1nc2cc([N+](=O)[O-])c([N+](=O)[O-])cc2nc1NC,/,48,0,84*,/,5
O=C(NCc1cccnc1)c1ccc(COc2ccc3c(c2)CCC3)o1,-110,-115,-5,-27,39,-2
